Assay results from ChEMBL document CHEMBL1122522, “Conformationally restricted retinoids” (1984).
Calls of active or inactive are those of the source. The rule behind the calls is not given here.

Columns and labels:
Cricetinae gen. sp. [1] = test: Activity of compound the was expressed as ratio of active hamster tracheal organ cultures(TOC) to the total cultures at 10e-10 M concentration; 12/14; assay type: functional, Cricetulus griseus, Trachea
Outline: (§1)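 Tracheal organ cultures came from vitamin A-deficient hamsters. Each culture was scored for reversal of keratinization and reported as active cultures out of total cultures at each retinoid concentration tested (10⁻⁸ to 10⁻¹² M). The protocol followed earlier published methods.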

Cricetinae gen. sp. [2] = test: Molarity required to effect reversal of keratinization in 50% of cultures.; assay type: functional, Cricetulus griseus
Cricetinae gen. sp. [3] = test: Activity of compound the was expressed as ratio of active hamster tracheal organ cultures(TOC) to the total cultures at 10e-8 M concentration; 7/7; assay type: functional, Cricetulus griseus, Trachea; conditions: at 0.01 µM
Cricetinae gen. sp. [4] = test: Activity of compound the was expressed as ratio of active hamster tracheal organ cultures(TOC) to the total cultures at 10e-9 M concentration; 7/7; assay type: functional, Cricetulus griseus, Trachea; outline: as §1
Mus musculus [5] = species: Mus musculus; test: Tested for relative activity in a 20-week anti-papilloma experiment in female CD-1 mice at dose 170 nmol; assay type: functional
Outline: (§2)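 Female Charles River CD-1 mice, 8 weeks old, in random groups of 25–30, were shaved 2 days before initiation with 200 nmol DMBA in acetone on the back. From 2 weeks on, 8.5 nmol TPA was applied twice weekly for 20 weeks. Retinoid in 0.2 mL acetone, or acetone alone for controls, was given 1 h before each TPA dose. Papillomas were counted weekly, and mean papillomas per mouse were compared with controls at 20 weeks.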

Mus musculus [6] = species: Mus musculus; test: Tested for relative activity in a 20-week anti-papilloma experiment in female CD-1 mice at dose 17 nmol; assay type: functional; outline: as §2
Mus musculus [7] = species: Mus musculus; test: Percent decrease in average number of papillomas 170 at dose; assay type: functional; outline: as §2
Mus musculus [8] = species: Mus musculus; test: Percent decrease in average number of papillomas 17 at dose; assay type: functional; outline: as §2
[9] = biological target: T1, Ornithine decarboxylase (Mus musculus) (UniProt P00860); test: TInhibition of the induction of ornithine decarboxylase in mouse epidermis by the tumor promoter 12-O-tetradecanoylphorbol-13-acetate (ODC) at dose 1.7 nmol
T1 sequence (whole entry): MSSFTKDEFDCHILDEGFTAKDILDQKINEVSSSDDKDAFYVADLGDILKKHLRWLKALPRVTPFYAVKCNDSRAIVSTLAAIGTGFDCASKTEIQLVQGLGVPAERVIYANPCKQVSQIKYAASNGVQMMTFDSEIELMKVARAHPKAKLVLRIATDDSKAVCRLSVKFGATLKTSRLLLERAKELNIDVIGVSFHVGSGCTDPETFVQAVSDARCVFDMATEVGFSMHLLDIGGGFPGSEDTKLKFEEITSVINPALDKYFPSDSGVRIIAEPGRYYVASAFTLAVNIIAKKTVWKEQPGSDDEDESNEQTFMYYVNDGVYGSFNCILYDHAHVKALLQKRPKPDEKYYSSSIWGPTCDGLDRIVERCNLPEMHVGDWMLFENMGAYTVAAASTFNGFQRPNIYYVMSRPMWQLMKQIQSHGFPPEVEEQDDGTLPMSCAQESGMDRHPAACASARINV

[10] = biological target: T1, Ornithine decarboxylase (Mus musculus); test: Inhibition of the induction of ornithine decarboxylase in mouse epidermis by the tumor promoter 12-O-tetradecanoylphorbol-13-acetate (ODC)) at dose 17 nmol
[11] = Mortality range in days at dose 300 umol/kg day; 14-15; assay type: functional, Mus musculus
Outline: (§3)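 Adult female Swiss mice (20–25 g) had chow and water ad libitum. The retinoid was homogenized as a suspension in aqueous 8% Cremophor EL plus 10% propylene glycol. It was given ip as 10 weekday injections over 14 days. Controls received vehicle alone. Survivors were weighed on days 1, 5, 10 and 15, and dates of death were recorded. Survival was scored at days 8 and 15.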

[12] = Mortality range in days at dose 600 umol/kg day; 9-10; assay type: functional, Mus musculus; outline: as §3
[13] = Percent survivors at dose 100 umol/kg day; assay type: functional, Mus musculus; outline: as §3
[14] = Percent survivors at dose 200 umol/kg day; assay type: functional, Mus musculus; outline: as §3
[15] = Percent survivors at dose 300 umol/kg day; assay type: functional, Mus musculus; outline: as §3
[16] = Percent survivors at dose 30 umol/kg day; assay type: functional, Mus musculus; outline: as §3
[17] = Percent survivors at dose 600 umol/kg day; assay type: functional, Mus musculus; outline: as §3
Cricetinae gen. sp. [18] = test: Activity of compound the was expressed as ratio of active hamster tracheal organ cultures(TOC) to the total cultures at 10e-10 M concentration; 2/7; assay type: functional, Cricetulus griseus, Trachea; outline: as §1
Cricetinae gen. sp. [19] = test: Molarity required to effect reversal of keratinization in 50% of the cultures; assay type: functional, Cricetulus griseus
Outline: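 Tracheal organ cultures from vitamin A-deficient hamsters were scored for reversal of keratinization across a range of molar retinoid concentrations. The value is the concentration reversing keratinization in 50% of cultures, read from active/total culture counts.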

Cricetinae gen. sp. [20] = test: Activity of compound the was expressed as ratio of active hamster tracheal organ cultures(TOC) to the total cultures at 10e-9 M concentration; 1/6; assay type: functional, Cricetulus griseus, Trachea; outline: as §1
[21] = biological target: T1, Ornithine decarboxylase (Mus musculus); test: Inhibition of the induction of ornithine decarboxylase in mouse epidermis by the tumor promoter 12-O-tetradecanoylphorbol-13-acetate (ODC) at dose 17 nmol; Inhibition not significant
[22] = biological target: T1, Ornithine decarboxylase (Mus musculus); test: Inhibition of the induction of ornithine decarboxylase in mouse epidermis by the tumor promoter 12-O-tetradecanoylphorbol-13-acetate (ODC) at dose 1.7 nmol; Inhibition not significant
Cricetinae gen. sp. [23] = test: Activity of compound the was expressed as ratio of active hamster tracheal organ cultures(TOC) to the total cultures at 10e-12 M concentration; 6/15; assay type: functional, Cricetulus griseus, Trachea; outline: as §1
Cricetinae gen. sp. [24] = test: Activity of compound the was expressed as ratio of active hamster tracheal organ cultures(TOC) to the total cultures at 10e-10 M concentration; 15/15; assay type: functional, Cricetulus griseus, Trachea; outline: as §1
Cricetinae gen. sp. [25] = test: Activity of compound the was expressed as ratio of active hamster tracheal organ cultures(TOC) to the total cultures at 10e-11 M concentration; 15/15; assay type: functional, Cricetulus griseus, Trachea; outline: as §1
Mus musculus [26] = species: Mus musculus; test: Tested for relative activity in a 20-week anti-papilloma experiment in female CD-1 mice at dose 0.17 nmol; assay type: functional; outline: as §2
Mus musculus [27] = species: Mus musculus; test: Tested for relative activity in a 20-week anti-papilloma experiment in female CD-1 mice at dose 1.7 nmol; assay type: functional; outline: as §2
Mus musculus [28] = species: Mus musculus; test: Tested for relative activity in a 20-week anti-papilloma experiment in female CD-1 mice at dose 17 nmol; e-Animalsdied at 3-7 weeks; assay type: functional, organism-based; outline: as §2
Mus musculus [29] = species: Mus musculus; test: Percent decrease in average number of papillomas 0.17 at dose*-p<0.001; assay type: functional; outline: as §2
Mus musculus [30] = species: Mus musculus; test: Percent decrease in average number of papillomas 1.7 at dose*-p<0.001; assay type: functional; outline: as §2
[31] = biological target: T1, Ornithine decarboxylase (Mus musculus); test: TInhibition of the induction of ornithine decarboxylase in mouse epidermis by the tumor promoter 12-O-tetradecanoylphorbol-13-acetate (ODC) at dose 1.7 nmol*-p<0.001
[32] = biological target: T1, Ornithine decarboxylase (Mus musculus); test: Inhibition of the induction of ornithine decarboxylase in mouse epidermis by the tumor promoter 12-O-tetradecanoylphorbol-13-acetate (ODC) at dose 17 nmol*-p<0.001
[33] = Mortality range in days at dose 20 umol/kg day; 6-8; assay type: functional, Mus musculus; outline: as §3
[34] = Mortality range in days at dose 30 umol/kg day; 10-15; assay type: functional, Mus musculus; outline: as §3
[35] = Mortality range in days at dose 30 umol/kg day; 7-10; assay type: functional, Mus musculus; outline: as §3
[36] = Mortality range in days at dose 30 umol/kg day; 7-11; assay type: functional, Mus musculus; outline: as §3
[37] = Percent survivors at dose 1.0 umol/kg day; assay type: functional, Mus musculus; outline: as §3
[38] = Percent survivors at dose 10 umol/kg day; assay type: functional, Mus musculus; outline: as §3
Mus musculus [39] = species: Mus musculus; test: Tested for relative activity in a 20-week anti-papilloma experiment in female CD-1 mice at dose 170 nmol;d- Animals died at 1-2 weeks; assay type: functional, organism-based; outline: as §2
[40] = Percent survivors at dose 3.3 umol/kg day; assay type: functional, Mus musculus; outline: as §3
Cricetinae gen. sp. [41] = test: Activity of compound the was expressed as ratio of active hamster tracheal organ cultures(TOC) to the total cultures at 10e-10 M concentration; 1/7; assay type: functional, Cricetulus griseus, Trachea; outline: as §1
Cricetinae gen. sp. [42] = test: Activity of compound the was expressed as ratio of active hamster tracheal organ cultures(TOC) to the total cultures at 10e-9 M concentration; 2/7; assay type: functional, Cricetulus griseus, Trachea; outline: as §1
Cricetinae gen. sp. [43] = test: Activity of compound the was expressed as ratio of active hamster tracheal organ cultures(TOC) to the total cultures at 10e-8 M concentration; 3/7; assay type: functional, Cricetulus griseus, Trachea; outline: as §1
[44] = biological target: T1, Ornithine decarboxylase (Mus musculus); test: Inhibition of the induction of ornithine decarboxylase in mouse epidermis by the tumor promoter 12-O-tetradecanoylphorbol-13-acetate (ODC) at dose 17 nmol * * inhibition not significant
[45] = biological target: T1, Ornithine decarboxylase (Mus musculus); test: Inhibition of the induction of ornithine decarboxylase in mouse epidermis by the tumor promoter 12-O-tetradecanoylphorbol-13-acetate (ODC) at dose 1.7 nmol * * inhibition not significant

`C/C(=C\c1ccc(C(=O)O)cc1)c1ccc2c(c1)C(C)(C)CCS2` gave an Activity (Cricetinae gen. sp. [1]) of 12%, an ED50 (Cricetinae gen. sp. [2]) of 5e-11 and an Activity (Cricetinae gen. sp. [3]) of 7%. It also gave an Activity (Cricetinae gen. sp. [4]) of 100%, an Activity (Mus musculus [5]) of 38% and an Activity (Mus musculus [6]) of 53%. For the same compound, the Decrease (Mus musculus [7]) was 93.6%, the Decrease (Mus musculus [8]) was 93.4% and the inhibition [9] was 68%. The inhibition [10] was 85%, the Mortality range [11] was 15 days and the Mortality range [12] was 10 days. For the same compound, the “Survivors at day 8” value [13] was 100%, the “Survivors at day 15” value [13] was 100% and the “Survivors at day 8” value [14] was 100%. For the same compound, the “Survivors at day 8” value [15] was 100%, the “Survivors at day 15” value [15] was 80% and the “Survivors at day 15” value [16] was 100%. The “Survivors at day 8” value [17] was 100% and the “Survivors at day 15” value [17] was 0%.

For `CCOC(=O)c1cccc(/C=C(C)/C=C/C2=C(C)CCCC2(C)C)c1`, the Activity (Cricetinae gen. sp. [18]) was 2%, the ED50 (Cricetinae gen. sp. [19]) was >1e-08 and the Activity (Cricetinae gen. sp. [20]) was 1%. It also gave an inhibition [21] of 6% and an inhibition [22] of 13%.

`C/C(=C\c1ccc(C(=O)O)cc1)c1ccc2c(c1)C(C)(C)CCC2(C)C` showed an Activity (Cricetinae gen. sp. [23]) of 6%, an Activity (Cricetinae gen. sp. [24]) of 15% and an Activity (Cricetinae gen. sp. [25]) of 15%. The ED50 (Cricetinae gen. sp. [2]) was 1e-12, the Activity (Mus musculus [26]) was 73% and the Activity (Mus musculus [27]) was 50%. The Activity (Mus musculus [28]) was “inactive”, the Decrease (Mus musculus [29]) was 62.9% and the Decrease (Mus musculus [30]) was 92.3%. It also gave an inhibition [31] of 89%, an inhibition [32] of 91% and a Mortality range [33] of 8 days. It also gave a Mortality range [34] of 15 days, a Mortality range [35] of 10 days and a Mortality range [36] of 11 days. For the same compound, the “Survivors at day 8” value [37] was 100%, the “Survivors at day 15” value [37] was 30% and the “Survivors at day 8” value [38] was 87%. For the same compound, the “Survivors at day 15” value [38] was 0%, the “Survivors at day 8” value [16] was 50% and the “Survivors at day 15” value [16] was 0%. For the same compound, the Activity (Mus musculus [39]) was “inactive”, the “Survivors at day 8” value [40] was 97% and the “Survivors at day 15” value [40] was 0%.

With `CCOC(=O)c1ccc([C@H]2CC2c2ccc3c(c2)C2CCC3C2)cc1` (stereo not given in full) the Activity (Cricetinae gen. sp. [41]) was 1%, the ED50 (Cricetinae gen. sp. [2]) was >1e-08 and the Activity (Cricetinae gen. sp. [42]) was 29%. The Activity (Cricetinae gen. sp. [43]) was 3%, the inhibition [44] was 4% and the inhibition [45] was 0%.
